Reference: PMC9530961 (Molecular Therapy. Nucleic Acids, 2022)

Assays:
CSNK2A1 mRNA [1] = assay: qPCR gene silencing in OVCAR3 cells; assay type: cell-based; conditions: 48 h, 10% FBS
Outline: (§1)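 Cells were seeded at 50,000/well and treated with peptide complexes of CSNK2A1-targeting or non-targeting siRNA at increasing N:P ratios in McCoy's 5A/DMEM with 10% FBS. Medium was replaced after a PBS wash at 24 h, for 48 h total. CSNK2A1 mRNA was quantified by TaqMan qRT-PCR with 18S as reference.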

RNase A = molecular target: T1, RNase A (Bos taurus, UniProt P61823); assay: Protection of siRNA from RNase A degradation, agarose gel electrophoresis; assay type: in vitro ADME; conditions: complexes with siNT, 5 μg/mL RNase A, 37°C, 1 h, 6% SDS
T1 sequence (P61823 27-150): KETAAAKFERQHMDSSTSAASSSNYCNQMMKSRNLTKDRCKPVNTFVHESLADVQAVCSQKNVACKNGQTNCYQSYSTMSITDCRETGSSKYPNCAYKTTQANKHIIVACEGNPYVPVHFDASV
Outline: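 Non-targeting siRNA (10 μM solution) was mixed with each peptide (10 μM solution in RNase-free water) at several N:P ratios and held 20 min at room temperature. Complexes or free siRNA were left untreated or exposed to 5 μg/mL RNase A at 37°C for 1 h, then dissociated with 6% SDS. Samples were run on 2% agarose at 100 V, ethidium bromide-stained and imaged for intact siRNA.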

[2] = system: MCF10a breast epithelial cells; assay: Cell viability of healthy cells; assay type: cell-based; conditions: 48 h
CSNK2A1 mRNA [3] = assay: qPCR gene silencing in CAOV3 cells; assay type: cell-based; conditions: CAOV3, 80:1 N:P ratio, 48 h
Outline: as §1

WEADIVADIVADIVAGGG-(d)RRRRRRRRR [DIVA3]
CSNK2A1 mRNA silencing efficacy (CSNK2A1 mRNA [1]; OVCAR3, siCSNK2A1 complex at 60:1 versus siNT complex): 47%

WEADIVADIVHDIVADIVAGGG-(d)RRRRRRRRR [DIV3H]
CSNK2A1 mRNA silencing efficacy (CSNK2A1 mRNA [1]; OVCAR3, siCSNK2A1 complex at 80:1 versus siNT complex): 72%

WEADIVADIVWDIVADIVAGGG-(d)RRRRRRRRR [DIV3W]
siRNA degradation after incubation with RNase A (RNase A): Minimal degradation
cytotoxic effects on healthy cells [2]: no cytotoxic effects were observed
CSNK2A1 mRNA knockdown, maximum (CSNK2A1 mRNA [3]): 80%
